Measurements pooled from the literature.
Each line is one published result; the experiments were not run side by side.
Target: Serine/threonine-protein kinase D1 (PRKD1, Homo sapiens, UniProt Q15139)
One construct used (Q15139 1-912): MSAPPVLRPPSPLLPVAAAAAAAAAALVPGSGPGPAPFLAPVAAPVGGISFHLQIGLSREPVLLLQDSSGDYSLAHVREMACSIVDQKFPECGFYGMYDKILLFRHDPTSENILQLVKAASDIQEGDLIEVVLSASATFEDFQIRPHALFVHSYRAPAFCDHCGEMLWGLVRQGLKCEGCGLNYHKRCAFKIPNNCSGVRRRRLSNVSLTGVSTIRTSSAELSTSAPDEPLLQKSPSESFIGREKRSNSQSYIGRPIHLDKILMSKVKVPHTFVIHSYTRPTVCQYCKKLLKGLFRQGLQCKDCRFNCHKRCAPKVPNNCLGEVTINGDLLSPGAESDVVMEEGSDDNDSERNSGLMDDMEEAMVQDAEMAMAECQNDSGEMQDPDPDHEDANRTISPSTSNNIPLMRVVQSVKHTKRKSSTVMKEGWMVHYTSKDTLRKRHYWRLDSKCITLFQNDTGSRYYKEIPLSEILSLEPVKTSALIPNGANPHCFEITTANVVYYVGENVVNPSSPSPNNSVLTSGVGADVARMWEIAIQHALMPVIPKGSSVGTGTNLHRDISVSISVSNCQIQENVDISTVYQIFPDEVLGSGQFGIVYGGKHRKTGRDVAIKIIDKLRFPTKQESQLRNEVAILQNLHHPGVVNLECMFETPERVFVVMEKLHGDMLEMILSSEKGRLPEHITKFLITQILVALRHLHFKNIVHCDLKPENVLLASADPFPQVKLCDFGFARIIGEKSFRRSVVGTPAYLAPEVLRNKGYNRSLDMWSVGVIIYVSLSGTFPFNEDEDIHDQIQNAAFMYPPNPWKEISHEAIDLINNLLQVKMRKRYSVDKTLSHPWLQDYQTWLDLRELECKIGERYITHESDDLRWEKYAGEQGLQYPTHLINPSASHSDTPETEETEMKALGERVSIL

| SMILES | effect on | method | concentration | remaining binding |
| --- | --- | --- | --- | --- |
| FC(F)(F)Oc1cccc(-c2cnc3ccc(-c4ccncc4)nn23)c1 | cell-free assay | competition with immobilised ligand | 5 µM | 100% |
| O=C1NC(c2ccccn2)Sc2ccccc21 (stereo not drawn) | cell-free assay | competition with immobilised ligand | 1 µM | 100% |
| C=CC(=O)N1CCC(C(=O)NCC(=O)N2CCN(c3nc(-c4cnc(N)nc4C(F)F)nc(N4CCOCC4)n3)CC2)CC1 | binding | competition with immobilised ligand | 1 µM | 90% |
| N[C@@H]1CCN(c2nccc(-c3cnn4ncccc34)n2)C1 | binding |  | 1 µM | 99% |
| C[C@@H](c1ccc(-n2cnc3c(N)ncnc32)cc1)N1CCc2nn(C)c(Cc3ccccc3)c2C1=O | binding | competition with immobilised ligand | 0.1 µM | 48% |
| O=C(c1ccc(Nc2ncc(Cl)c(-c3ccc(Cl)s3)n2)cc1)N1CCC(N2CCCC2)CC1 | binding | competition with immobilised ligand | 1 µM | 32% |
| CCCOc1ccc([C@@H]2[C@@H](C(=O)O)[C@H](c3ccc4c(c3)OCO4)CN2CC(=O)Nc2c(CC)cccc2CC)cc1 | cell-free assay | competition with immobilised ligand | 1 µM | 96% |
| CN(CCCC(F)(F)F)c1nccc(-c2cnn3ncccc23)n1 | binding |  | 1 µM | 95% |
| O=C(NCCCN1CCOCC1)c1ccc(Nc2nccc(-c3cc4ccccc4s3)n2)cc1 | binding | competition with immobilised ligand | 1 µM | 47% |
| COCCOc1nc(-c2ccc(Cl)nc2)nc2c1CN(C(=O)c1ncn3ccccc13)CC2 | cell-free assay | competition with immobilised ligand | 0.1 µM | 90% |
| C[C@@H]1CCN(c2nccc(-c3cnn4ncccc34)n2)C1 | binding |  | 1 µM | 100% |
| Cc1cc(NC(=O)c2cccc(S(F)(F)(F)(F)F)c2)cc(-n2ccn3nc(-c4cccnc4)cc23)c1 | cell-free assay | competition with immobilised ligand | 1 µM | 100% |
| COc1ncc2cc3ccccc3nc2c1C#N | cell-free assay | competition with immobilised ligand | 5 µM | 87% |
| CNC(=O)[C@@H]1CC[C@@H](n2c(-c3ccc4cnccc4c3)nc3ccc(C(=O)NCc4cccc(C(N)=O)c4)cc32)C1 | binding | competition with immobilised ligand | 1 µM | 100% |
| O=C(NCC1CCOCC1)c1n[nH]cc1NC(=O)c1c(F)cccc1F | binding | competition with immobilised ligand | 1 µM | 100% |
| Cc1cnn2ncc(-c3ccnc(N(C)C)n3)c2c1 | binding |  | 1 µM | 95% |
| C[C@@]1(Cc2ccc(C#N)cc2)C(=O)N(c2cc(Cl)cc(Cl)c2)c2ncc(C(=O)NC3(c4nc(C5CCC5)no4)CC3)n21 | cell-free assay | competition with immobilised ligand | 1 µM | 86% |
| CC1CCCN1c1nccc(-c2cnn3ncccc23)n1 (stereo not drawn) | binding |  | 1 µM | 100% |
| O=S(=O)(NC1CCC(c2cc(F)ccc2F)(S(=O)(=O)c2ccc(Cl)cc2)CC1)C(F)(F)F (stereo not drawn) | cell-free assay | competition with immobilised ligand | 1 µM | 100% |
| O=C(NCCCN1CCOCC1)c1ccc(Nc2ncc(Cl)c(-c3ccc(Cl)s3)n2)cc1 | binding | competition with immobilised ligand | 1 µM | 30% |
| CN(c1nccc(-c2cnn3ncccc23)n1)C1CC1 | binding |  | 1 µM | 100% |
